Measurements pooled from the literature.
Lines come from different studies, so protocols differ.
Target: Serine/threonine-protein kinase TBK1 (TBK1, Homo sapiens, UniProt Q9UHD2)
One construct used (Q9UHD2 1-729): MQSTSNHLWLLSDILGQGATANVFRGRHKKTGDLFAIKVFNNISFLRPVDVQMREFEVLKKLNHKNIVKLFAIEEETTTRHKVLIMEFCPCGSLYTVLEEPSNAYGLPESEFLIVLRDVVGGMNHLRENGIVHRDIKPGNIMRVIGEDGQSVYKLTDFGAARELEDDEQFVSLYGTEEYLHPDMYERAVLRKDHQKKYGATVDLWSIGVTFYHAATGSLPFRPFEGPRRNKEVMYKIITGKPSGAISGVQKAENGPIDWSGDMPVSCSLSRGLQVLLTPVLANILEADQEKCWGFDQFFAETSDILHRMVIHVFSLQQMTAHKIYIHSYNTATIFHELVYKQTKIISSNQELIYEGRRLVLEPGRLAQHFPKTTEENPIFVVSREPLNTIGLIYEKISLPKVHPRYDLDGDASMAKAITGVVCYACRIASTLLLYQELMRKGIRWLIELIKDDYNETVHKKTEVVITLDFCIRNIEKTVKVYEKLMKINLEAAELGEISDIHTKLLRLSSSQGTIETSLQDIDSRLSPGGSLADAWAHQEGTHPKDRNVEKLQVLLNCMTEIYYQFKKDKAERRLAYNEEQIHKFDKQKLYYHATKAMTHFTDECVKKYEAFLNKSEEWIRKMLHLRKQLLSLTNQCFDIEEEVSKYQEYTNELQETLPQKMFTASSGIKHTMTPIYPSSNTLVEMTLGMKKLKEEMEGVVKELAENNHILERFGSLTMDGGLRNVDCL

`O=C(NCC1CCOCC1)c1n[nH]cc1NC(=O)c1c(F)cccc1F` gave a remaining binding of 96% (binding; competition with immobilised ligand; 1 µM).
For `CNCc1ccccc1-c1csc([C@@H](C)Nc2nc(C)nc3cc(OC)c(OC)cc23)c1`, the remaining binding was 100% (cell-free assay; competition with immobilised ligand; 1 µM).
For `CN(C)c1ncc(F)c(-c2cnn3ncccc23)n1`, the remaining binding was 86% (binding; 1 µM).
`CS(=O)(=O)NCC[C@H](NC(=O)c1cncc2c1cnn2-c1ccc(F)cc1)c1ccnc(S(C)(=O)=O)c1` gave a remaining binding of 94% (cell-free assay; competition with immobilised ligand; 1 µM).
`N[C@@H]1CCN(c2nccc(-c3cnn4ncccc34)n2)C1` gave a remaining binding of 97% (binding; 1 µM).
The remaining binding of `FC(F)(F)Oc1cccc(-c2cnc3ccc(-c4ccncc4)nn23)c1` is reported as 54% (binding; competition with immobilised ligand; 5 µM).
The remaining binding of `CC(C)(O)c1cncc(-c2nc3ccc(F)cc3n2C2CC2)c1` is reported as 72% (cell-free assay; competition with immobilised ligand; 1 µM).
The remaining binding of `F[C@@H]1CCN(c2nccc(-c3cnn4ncccc34)n2)C1` is reported as 84% (binding; 1 µM).
For `O=C(Nc1ccc(Oc2ccc(F)cc2)cc1)N1CCc2ncccc2[C@H]1c1ccc(F)cc1`, the remaining binding was 81% (cell-free assay; competition with immobilised ligand; 1 µM).
`Cc1cnn2ncc(-c3ccnc(N(C)C)n3)c2c1` has a remaining binding of 82% (binding; 1 µM).
`Nc1ncc2c(n1)-c1c([nH]c3ccc(C#CC4CC4)cc13)CCCC2` gave a remaining binding of 88% (binding; competition with immobilised ligand; 1 µM).
The remaining binding of `CC(=O)N1CCC(c2ccc(C(=O)NC(=N)N)cc2C(F)(F)F)CC1` is reported as 100% (cell-free assay; competition with immobilised ligand; 1 µM).
For `CNC(=O)[C@@H]1CC[C@@H](n2c(-c3ccc4cnccc4c3)nc3ccc(C(=O)NCc4cccc(C(N)=O)c4)cc32)C1`, the remaining binding was 95% (binding; competition with immobilised ligand; 1 µM).
The remaining binding of `CN(C)c1nccc(-c2cnn3ncccc23)n1` is reported as 82% (binding; 1 µM).
For `O=C(c1ccc(Nc2ncc(Cl)c(-c3cc4ccccc4s3)n2)cc1)N1CCC(N2CCCC2)CC1`, the remaining binding was 11% (binding; competition with immobilised ligand; 1 µM).
With `O=C(O)[C@@H]1[C@@H](Cn2nnc3ccccc3c2=O)CC[C@H]1C(=O)c1ccc(OCCC2CCOCC2)cc1` the remaining binding was 100% (cell-free assay; competition with immobilised ligand; 1 µM).
The remaining binding of `COc1cnc(Nc2cccc(S(N)(=O)=O)c2)nc1N1CCN(c2ccccc2)C(=O)C1` is reported as 61% (binding; competition with immobilised ligand; 1 µM).
With `O=C(c1ccc(Nc2nccc(-c3cc4ccccc4s3)n2)cc1)N1CCC(N2CCCC2)CC1` the remaining binding was 27% (binding; competition with immobilised ligand; 1 µM).
The remaining binding of `C[C@H]1CCN(c2nccc(-c3cnn4ncccc34)n2)C1` is reported as 80% (binding; 1 µM).
`O=C(NCCCN1CCOCC1)c1ccc(Nc2nccc(-c3cc4ccccc4s3)n2)cc1` has a remaining binding of 70% (binding; competition with immobilised ligand; 1 µM).
`C=CC(=O)N1CCC(C(=O)NCC(=O)N2CCN(c3nc(-c4cnc(N)nc4C(F)F)nc(N4CCOCC4)n3)CC2)CC1` has a remaining binding of 91% (binding; competition with immobilised ligand; 1 µM).
